In brackets after ≈: the same amount, converted by molar mass.
Columns and labels:
[1] = test system: Aspergillus niger; test: Antifungal activity against Aspergillus niger ATCC 16404 after 48 hrs by broth microdilution method; type: functional; conditions: ATCC 16404, 48 h
Summary of the method: (§1)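 Susceptibility of filamentous fungi (molds) by broth microdilution per NCCLS M38-A in 96-well microplates. The MIC is read as the lowest inhibitory concentration. It is given as one number when replicate data fully agreed.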

[2] = Toxicity against human erythrocytes assessed as hemolytic activity at 5 ug/ml; type: cell-based, Erythrocyte; conditions: read-out: Activity
Summary of the method: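 Lysis of erythrocytes in defibrinated human blood was measured under buffered conditions with compound at 5 µg/mL. Percent hemolysis is the mean of blood samples from two donors.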

[3] = test system: Fusarium oxysporum; test: Antifungal activity against Fusarium oxysporum VKM F-140 after 48 hrs by broth microdilution method; type: functional; summary of the method: as §1
[4] = test system: Candida albicans; test: Antifungal activity against Candida albicans ATCC 14053 after 48 hrs by broth microdilution method; type: functional; conditions: ATCC 14053, 48 h
Summary of the method: (§2)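 Yeast susceptibility by broth microdilution per NCCLS M27-A in 96-well plates. MIC is the lowest concentration inhibiting growth. Where repeat runs fully coincided, a single value is reported.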

[5] = test system: Vanrija humicola; test: Antifungal activity against Cryptococcus humicolus ATCC 9949 after 48 hrs by broth microdilution method; type: functional; conditions: ATCC 9949, 48 h; summary of the method: as §2
[6] = test system: Candida albicans; test: Antifungal activity against Candida albicans ATCC 10231after 48 hrs by broth microdilution method; type: functional; conditions: ATCC 10231, 48 h

SMILES	MIC [1]	MIC [3]	MIC [4]	MIC [5]	MIC50 [6]	MIC90 [6]	hemolysis at 5 ug/ml [2]
C[C@@H]1[C@H](O)[C@@H](C)/C=C/C=C/C=C/C=C/C=C/C=C/C=C/[C@H](O[C@H]2O[C@@H](C)[C@H](O)[C@@H](N)[C@H]2O)C[C@@H]2O[C@](O)(C[C@@H](O)[C@H](O)CC[C@@H](O)C[C@@H](O)C[C@@H](O)CC(=O)O[C@H]1C)C[C@H](O)[C@H]2C(=O)NC1C2CC3CC(C2)CC1C3 (stereo partly specified)	4 µg/mL (≈ 3.78 µM)	8 µg/mL (≈ 7.57 µM)	4 µg/mL (≈ 3.78 µM)	4 µg/mL (≈ 3.78 µM)			
C[C@@H]1[C@H](O)[C@@H](C)/C=C/C=C/C=C/C=C/C=C/C=C/C=C/[C@H](O[C@H]2O[C@@H](C)[C@H](O)[C@@H](N)[C@H]2O)C[C@@H]2O[C@](O)(C[C@@H](O)[C@H](O)CC[C@@H](O)C[C@@H](O)C[C@@H](O)CC(=O)O[C@H]1C)C[C@H](O)[C@H]2C(N)=O	4 µg/mL (≈ 4.33 µM)	4 µg/mL (≈ 4.33 µM)	2 µg/mL (≈ 2.17 µM)	2 µg/mL (≈ 2.17 µM)			8%
C[C@@H]1[C@H](O)[C@@H](C)/C=C/C=C/C=C/C=C/C=C/C=C/C=C/[C@H](O[C@H]2O[C@@H](C)[C@H](O)[C@@H](N)[C@H]2O)C[C@@H]2O[C@](O)(C[C@@H](O)[C@H](O)CC[C@@H](O)C[C@@H](O)C[C@@H](O)CC(=O)O[C@H]1C)C[C@H](O)[C@H]2C(=O)N(C)CC(O)C(O)C(O)C(O)CO (stereo partly specified)	4 µg/mL (≈ 3.63 µM)	> 16 µg/mL	4 µg/mL (≈ 3.63 µM)	4 µg/mL (≈ 3.63 µM)			
C[C@@H]1[C@H](O)[C@@H](C)/C=C/C=C/C=C/C=C/C=C/C=C/C=C/[C@H](O[C@H]2O[C@@H](C)[C@H](O)[C@@H](NCCCN)[C@H]2O)C[C@@H]2O[C@](O)(C[C@@H](O)[C@H](O)CC[C@@H](O)C[C@@H](O)C[C@@H](O)CC(=O)O[C@H]1C)C[C@H](O)[C@H]2C(=O)O	4 µg/mL (≈ 4.08 µM)	4 µg/mL (≈ 4.08 µM)	2 µg/mL (≈ 2.04 µM)	4 µg/mL (≈ 4.08 µM)			45%
C[C@@H]1[C@H](O)[C@@H](C)/C=C/C=C/C=C/C=C/C=C/C=C/C=C/[C@H](O[C@H]2O[C@@H](C)[C@H](O)[C@@H](NCc3ccc(N(C)C)cc3)[C@H]2O)C[C@@H]2O[C@](O)(C[C@@H](O)[C@H](O)CC[C@@H](O)C[C@@H](O)C[C@@H](O)CC(=O)O[C@H]1C)C[C@H](O)[C@H]2C(=O)O	4 µg/mL (≈ 3.78 µM)	> 16 µg/mL	2 µg/mL (≈ 1.89 µM)	2 µg/mL (≈ 1.89 µM)			
C[C@@H]1[C@H](O)[C@@H](C)/C=C/C=C/C=C/C=C/C=C/C=C/C=C/[C@H](O[C@H]2O[C@@H](C)[C@H](O)[C@@H](NCc3ccccc3S(=O)(=O)O)[C@H]2O)C[C@@H]2O[C@](O)(C[C@@H](O)[C@H](O)CC[C@@H](O)C[C@@H](O)C[C@@H](O)CC(=O)O[C@H]1C)C[C@H](O)[C@H]2C(=O)O	4 µg/mL (≈ 3.66 µM)	> 16 µg/mL	4 µg/mL (≈ 3.66 µM)	4 µg/mL (≈ 3.66 µM)			
C[C@@H]1[C@H](O)[C@@H](C)/C=C/C=C/C=C/C=C/C=C/C=C/C=C/[C@H](O[C@H]2O[C@@H](C)[C@H](O)[C@@H](NC(=O)C(N)CCCCN)[C@H]2O)C[C@@H]2O[C@](O)(C[C@@H](O)[C@H](O)CC[C@@H](O)C[C@@H](O)C[C@@H](O)CC(=O)O[C@H]1C)C[C@H](O)[C@H]2C(=O)O (stereo partly specified)	16 µg/mL (≈ 15.2 µM)	> 16 µg/mL	8 µg/mL (≈ 7.6 µM)	8 µg/mL (≈ 7.6 µM)			
COC(=O)[C@H](C)NC(=O)[C@H]1[C@@H]2C[C@@H](O[C@H]3O[C@@H](C)[C@H](O)[C@@H](N)[C@H]3O)/C=C/C=C/C=C/C=C/C=C/C=C/C=C/[C@H](C)[C@@H](O)[C@@H](C)[C@H](C)OC(=O)C[C@H](O)C[C@H](O)C[C@H](O)CC[C@@H](O)[C@H](O)C[C@](O)(C[C@@H]1O)O2	4 µg/mL (≈ 3.96 µM)	8 µg/mL (≈ 7.93 µM)	2 µg/mL (≈ 1.98 µM)	2 µg/mL (≈ 1.98 µM)			
C[C@@H]1[C@H](O)[C@@H](C)/C=C/C=C/C=C/C=C/C=C/C=C/C=C/[C@H](O[C@H]2O[C@@H](C)[C@H](O)[C@@H](N)[C@H]2O)C[C@@H]2O[C@](O)(C[C@@H](O)[C@H](O)CC[C@@H](O)C[C@@H](O)C[C@@H](O)CC(=O)O[C@H]1C)C[C@H](O)[C@H]2C(=O)NCCO	4 µg/mL (≈ 4.14 µM)	4 µg/mL (≈ 4.14 µM)	2 µg/mL (≈ 2.07 µM)	4 µg/mL (≈ 4.14 µM)			3%
C[C@@H]1[C@H](O)[C@@H](C)/C=C/C=C/C=C/C=C/C=C/C=C/C=C/[C@H](O[C@H]2O[C@@H](C)[C@H](O)[C@@H](N)[C@H]2O)C[C@@H]2O[C@](O)(C[C@@H](O)[C@H](O)CC[C@@H](O)C[C@@H](O)C[C@@H](O)CC(=O)O[C@H]1C)C[C@H](O)[C@H]2C(=O)NC(C)(CO)CO	4 µg/mL (≈ 3.96 µM)	16 µg/mL (≈ 15.8 µM)	4 µg/mL (≈ 3.96 µM)	4 µg/mL (≈ 3.96 µM)			
COC(=O)[C@@H](NC(=O)[C@H]1[C@@H]2C[C@@H](O[C@H]3O[C@@H](C)[C@H](O)[C@@H](N)[C@H]3O)/C=C/C=C/C=C/C=C/C=C/C=C/C=C/[C@H](C)[C@@H](O)[C@@H](C)[C@H](C)OC(=O)C[C@H](O)C[C@H](O)C[C@H](O)CC[C@@H](O)[C@H](O)C[C@](O)(C[C@@H]1O)O2)C(C)C	4 µg/mL (≈ 3.86 µM)	8 µg/mL (≈ 7.71 µM)	2 µg/mL (≈ 1.93 µM)	2 µg/mL (≈ 1.93 µM)			
COC(=O)C(CO)NC(=O)[C@H]1[C@@H]2C[C@@H](O[C@H]3O[C@@H](C)[C@H](O)[C@@H](N)[C@H]3O)/C=C/C=C/C=C/C=C/C=C/C=C/C=C/[C@H](C)[C@@H](O)[C@@H](C)[C@H](C)OC(=O)C[C@H](O)C[C@H](O)C[C@H](O)CC[C@@H](O)[C@H](O)C[C@](O)(C[C@@H]1O)O2 (stereo partly specified)	4 µg/mL (≈ 3.9 µM)	4 µg/mL (≈ 3.9 µM)	2 µg/mL (≈ 1.95 µM)	2 µg/mL (≈ 1.95 µM)			4%
CNC(=O)[C@H]1[C@@H]2C[C@@H](O[C@H]3O[C@@H](C)[C@H](O)[C@@H](N)[C@H]3O)/C=C/C=C/C=C/C=C/C=C/C=C/C=C/[C@H](C)[C@@H](O)[C@@H](C)[C@H](C)OC(=O)C[C@H](O)C[C@H](O)C[C@H](O)CC[C@@H](O)[C@H](O)C[C@](O)(C[C@@H]1O)O2	2 µg/mL (≈ 2.13 µM)	8 µg/mL (≈ 8.54 µM)	2 µg/mL (≈ 2.13 µM)	1 µg/mL (≈ 1.07 µM)			5%

More lines, main results first:

MIC [1]	MIC [3]	MIC [4]	MIC [5]	MIC50 [6]	MIC90 [6]	SMILES	hemolysis at 5 ug/ml [2]
2 µg/mL (≈ 1.98 µM)	4 µg/mL (≈ 3.96 µM)	1 µg/mL (≈ 0.991 µM)	1 µg/mL (≈ 0.991 µM)	0.15 µg/mL (≈ 0.149 µM)	0.36 µg/mL (≈ 0.357 µM)	CCOC(=O)CNC(=O)[C@H]1[C@@H]2C[C@@H](O[C@H]3O[C@@H](C)[C@H](O)[C@@H](N)[C@H]3O)/C=C/C=C/C=C/C=C/C=C/C=C/C=C/[C@H](C)[C@@H](O)[C@@H](C)[C@H](C)OC(=O)C[C@H](O)C[C@H](O)C[C@H](O)CC[C@@H](O)[C@H](O)C[C@](O)(C[C@@H]1O)O2	38%
2 µg/mL (≈ 1.6 µM)	8 µg/mL (≈ 6.41 µM)	2 µg/mL (≈ 1.6 µM)	2 µg/mL (≈ 1.6 µM)			C[C@@H]1[C@H](O)[C@@H](C)/C=C/C=C/C=C/C=C/C=C/C=C/C=C/[C@H](O[C@H]2O[C@@H](C)[C@H](O)[C@@H](NC[C@]3(O)OC[C@@H](O)[C@@H](O[C@@H]4O[C@H](CO)[C@H](O)[C@H](O)[C@H]4O)[C@@H]3O)[C@H]2O)C[C@@H]2O[C@](O)(C[C@@H](O)[C@H](O)CC[C@@H](O)C[C@@H](O)C[C@@H](O)CC(=O)O[C@H]1C)C[C@H](O)[C@H]2C(=O)O	4%
2 µg/mL (≈ 1.84 µM)	8 µg/mL (≈ 7.37 µM)	1 µg/mL (≈ 0.921 µM)	1 µg/mL (≈ 0.921 µM)			C[C@@H]1[C@H](O)[C@@H](C)/C=C/C=C/C=C/C=C/C=C/C=C/C=C/[C@H](O[C@H]2O[C@@H](C)[C@H](O)[C@@H](N)[C@H]2O)C[C@@H]2O[C@](O)(C[C@@H](O)[C@H](O)CC[C@@H](O)C[C@@H](O)C[C@@H](O)CC(=O)O[C@H]1C)C[C@H](O)[C@H]2C(=O)N[C@H]1[C@H](O)[C@@H](O)[C@H](CO)O[C@H]1O	3%
1 µg/mL (≈ 0.963 µM)	1 µg/mL (≈ 0.963 µM)	1 µg/mL (≈ 0.963 µM)	1 µg/mL (≈ 0.963 µM)	0.04 µg/mL (≈ 0.0385 µM)	0.13 µg/mL (≈ 0.125 µM)	C[C@@H]1[C@H](O)[C@@H](C)/C=C/C=C/C=C/C=C/C=C/C=C/C=C/[C@H](O[C@H]2O[C@@H](C)[C@H](O)[C@@H](N(CCCN)CCCN)[C@H]2O)C[C@@H]2O[C@](O)(C[C@@H](O)[C@H](O)CC[C@@H](O)C[C@@H](O)C[C@@H](O)CC(=O)O[C@H]1C)C[C@H](O)[C@H]2C(=O)O	15%
2 µg/mL (≈ 1.84 µM)	8 µg/mL (≈ 7.36 µM)	1 µg/mL (≈ 0.921 µM)	1 µg/mL (≈ 0.921 µM)			C[C@@H]1[C@H](O)[C@@H](C)/C=C/C=C/C=C/C=C/C=C/C=C/C=C/[C@H](O[C@H]2O[C@@H](C)[C@H](O)[C@@H](NC[C@]3(O)OC[C@@H](O)[C@H](O)[C@@H]3O)[C@H]2O)C[C@@H]2O[C@](O)(C[C@@H](O)[C@H](O)CC[C@@H](O)C[C@@H](O)C[C@@H](O)CC(=O)O[C@H]1C)C[C@H](O)[C@H]2C(=O)O	8%
2 µg/mL (≈ 1.95 µM)	4 µg/mL (≈ 3.9 µM)	2 µg/mL (≈ 1.95 µM)	2 µg/mL (≈ 1.95 µM)			COC(=O)[C@H](CO)NC(=O)[C@H]1[C@@H]2C[C@@H](O[C@H]3O[C@@H](C)[C@H](O)[C@@H](N)[C@H]3O)/C=C/C=C/C=C/C=C/C=C/C=C/C=C/[C@H](C)[C@@H](O)[C@@H](C)[C@H](C)OC(=O)C[C@H](O)C[C@H](O)C[C@H](O)CC[C@@H](O)[C@H](O)C[C@](O)(C[C@@H]1O)O2	14%
2 µg/mL (≈ 1.84 µM)	8 µg/mL (≈ 7.36 µM)	1 µg/mL (≈ 0.921 µM)	1 µg/mL (≈ 0.921 µM)			C[C@@H]1[C@H](O)[C@@H](C)/C=C/C=C/C=C/C=C/C=C/C=C/C=C/[C@H](O[C@H]2O[C@@H](C)[C@H](O)[C@@H](NC[C@]3(O)OC[C@@H](O)[C@@H](O)[C@@H]3O)[C@H]2O)C[C@@H]2O[C@](O)(C[C@@H](O)[C@H](O)CC[C@@H](O)C[C@@H](O)C[C@@H](O)CC(=O)O[C@H]1C)C[C@H](O)[C@H]2C(=O)O	5%
